Reference: ChEMBL document CHEMBL1143161, “Non-charged thiamine analogs as inhibitors of enzyme transketolase” (Bioorg Med Chem Lett, 2008)

Experiments:
[1] = system: Cc1ncc(Cn2c(C)c(CCO)sc2=O)c(N)n1; assay: (§1) Ratio of kcat to Km for thiamine […]
Outline: (§2)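 Enzymatic TPPK assay with kcat/Km derived, run in triplicate. The value is the average, with data within 2-fold of the mean.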

[2] = system: Cc1c(Cc2cnc(C(F)(F)F)nc2N)csc1CCO; assay: as §1; outline: as §2
[3] = system: Cc1ncc(Cc2c(C)c(CCO)nn2C)c(N)n1; assay: as §1; outline: as §2
[4] = system: Cc1c(Cc2cnc(C3CC3)nc2N)csc1CCO; assay: as §1; outline: as §2
[5] = system: Cc1c(Cc2cnc(-c3ccccc3)nc2N)csc1CCO; assay: as §1; outline: as §2
[6] = system: CC(=O)Nc1ncc(Cc2csc(CCO)c2C)c(N)n1; assay: as §1; outline: as §2
Cc1c(Cc2cncnc2N)csc1CCO = assay: as §1; outline: as §2
[7] = system: Cc1ncc(C[n+]2csc(CCO)c2C)c(N)n1; assay: as §1; outline: as §2
[8] = system: Cc1ncc(Cc2csc(CCO)c2C)c(N)n1; assay: as §1; outline: as §2
[9] = system: Cc1c(Cc2cnc(C(C)C)nc2N)csc1CCO; assay: as §1; outline: as §2

Substance: Thiamine pyrophosphokinase 1 (Homo sapiens), Q9H3S4
- kcat/Km [1]: 1 10^-5/nM/s
- kcat/Km [2]: 8.5 10^-4/nM/s
- kcat/Km [3]: 1.9 10^-5/nM/s
- kcat/Km [4]: 2.7 10^-5/nM/s
- kcat/Km [5]: 1 10^-6/nM/s
- kcat/Km [6]: 1.1 10^-6/nM/s
- kcat/Km (Cc1c(Cc2cncnc2N)csc1CCO): 1.2 10^-5/nM/s
- kcat/Km [7]: 1.2 10^-5/nM/s
- kcat/Km [8]: 3.4 10^-5/nM/s
- kcat/Km [9]: 2.4 10^-5/nM/s
